IDH1 R132H inh: inhibitors of IDH1 R132H reductase, primary screen, biochemical, plate reader, single point; Isocitrate dehydrogenase [NADP] cytoplasmic (Homo sapiens), O75874; diaphorase/resazurin fluorescence, 60 min; inhibition, % at 10 µM; 70,000 tested, 0.18% active; AID 624101, 2012; in the data active = inhibition above about 34%; inconclusive = no clear call, values can overlap the other calls; inactive = below about 11%;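 also: 0% = DMSO and 100% = no enzyme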
Target sequence (O75874 whole entry R132H): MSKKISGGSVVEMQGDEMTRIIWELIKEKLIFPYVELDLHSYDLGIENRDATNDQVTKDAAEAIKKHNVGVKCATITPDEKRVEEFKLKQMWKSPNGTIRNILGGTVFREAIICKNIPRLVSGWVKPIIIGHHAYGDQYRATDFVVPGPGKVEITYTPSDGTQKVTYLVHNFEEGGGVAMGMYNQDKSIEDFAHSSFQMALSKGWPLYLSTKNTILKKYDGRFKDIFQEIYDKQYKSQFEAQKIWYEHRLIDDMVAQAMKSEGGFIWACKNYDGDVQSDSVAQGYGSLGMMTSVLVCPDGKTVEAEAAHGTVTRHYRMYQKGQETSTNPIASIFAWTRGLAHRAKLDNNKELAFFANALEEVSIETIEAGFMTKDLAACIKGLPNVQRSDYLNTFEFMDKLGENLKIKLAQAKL
Pf Dd2 inh: P. falciparum Dd2 growth inhibitors, primary screen, SYBR Green fluorescence, single dose replicates; 94,000 tested, 2.3% active; AID 1159554, 2015; 72 h; stronger effect = lower value; activity change, % at 10 µM; in the data active = activity change below about -80%; inconclusive = no clear call, values can overlap the other calls
GASC1 inh: inhibitors of GASC-1 (KDM4C) histone demethylase, primary screen, biochemical, single concentration HTS; Lysine-specific demethylase 4C (Homo sapiens), Q9H3R0; GST-KDM4C 2-372, H3K9me3 peptide, LANCE TR-FRET; inhibition, % at 12.5 µM; 96,000 tested, 0.15% active; AID 720574, 2013;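 active = mean replicate inhibition above about 25%, with at least 55% of replicates also reaching it, limit read from the data, passing the limit was not always enough; inconclusive = only one of those two conditions met; inactive = neither condition met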
Target sequence (Q9H3R0 2-372 limits assumed): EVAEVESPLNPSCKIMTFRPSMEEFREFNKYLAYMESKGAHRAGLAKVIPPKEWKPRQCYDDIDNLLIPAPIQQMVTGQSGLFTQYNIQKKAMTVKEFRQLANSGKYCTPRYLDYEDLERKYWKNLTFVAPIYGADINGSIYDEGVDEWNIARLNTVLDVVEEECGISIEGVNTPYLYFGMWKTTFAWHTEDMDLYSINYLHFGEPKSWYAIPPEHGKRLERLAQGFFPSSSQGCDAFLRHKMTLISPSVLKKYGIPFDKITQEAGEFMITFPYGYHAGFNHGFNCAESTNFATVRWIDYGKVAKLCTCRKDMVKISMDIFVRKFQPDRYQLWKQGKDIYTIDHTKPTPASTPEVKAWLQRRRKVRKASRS
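Material: N-terminal GST-fused human GASC-1 (KDM4C) fragment, residues 2-372. Input: 10 nM enzyme. Incubation: enzyme reaction 30 min, then detection 60 min, both room temperature. Doses: one test concentration per compound. Read-out basis: inhibition from TR-FRET ratio decrease. Detection: LANCE TR-FRET, excitation 340 nm, emissions 618 and 671 nm.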
T cruzi growth-1: T. cruzi intracellular proliferation inhibitors, primary screen, cell-based, beta-gal Tulahuen parasites, NIH3T3 host, luminescence; T. cruzi beta-gal in NIH3T3, GalScreen luminescence, 90 h; inhibition, % at 8.34 µM; 77,000 tested, 5.9% active; AID 624255, 2012;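 active = mean inhibition above about 93%, with at least 55% of replicates each passing it, limit read from the data, passing the limit was not always enough; inconclusive = only one of those two conditions holds; inactive = neither condition holds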
T cruzi growth-2: T. cruzi intracellular proliferation inhibitors, confirmation, cell-based, NIH3T3 host, beta-gal parasite, luminescence, cherry-pick; T. cruzi beta-gal in NIH3T3, GalScreen luminescence, 90 h; inhibition, % at 8.35 µM; shares compounds with T cruzi growth-1; 5,600 tested, 72% active;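 active = mean replicate inhibition above about 95% and at least 55% of replicates individually reaching it, limit read from the data; inconclusive = only one of the two criteria is met; inactive = neither criterion is met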
T cruzi growth-3: inhibitors of intracellular T. cruzi replication, confirmation, NIH3T3 host cells, beta-gal parasites, cherry-pick, set 2. shares compounds with T cruzi growth-1. T. cruzi beta-gal in NIH3T3, GalScreen luminescence, 90 h. inhibition, % at 2.09 µM. 5,600 tested, 21% active. AID 651740, 2012;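 active = mean inhibition above about 95%, with at least 55% of replicates also reaching it, limit read from the data; inconclusive = meets just one of the two conditions; inactive = meets neither condition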;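 also: plate controls were neutral control median for no effect and positive control median for full effect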
3T3 cytotox: cytotoxicity in mouse NIH/3T3 fibroblasts, confirmation, cytotoxicity control for T. cruzi proliferation inhibitor project, cell-based, cherry-pick, single point | AID 651742, 2012 | shares compounds with T cruzi growth-1 | 5,600 tested, 14% active | cytotoxicity (signal decrease), % at 8.35 µM | NIH/3T3 viability, CellTiter-Glo ATP luminescence, 90 h;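 active = mean signal decrease across replicates above about 35% based on untreated-well scatter, with enough replicates individually passing, limit read from the data; inconclusive = no rule stated though some were filed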;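 also: 0% = median of neutral control wells and 100% = median of positive control wells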
3T3 cytotox 2: NIH/3T3 fibroblast cytotoxicity, confirmation, cytotoxicity control, cell-based, cherry-pick, single point, set 2. shares compounds with T cruzi growth-1. 5,600 tested, 56% active. inhibition, % at 24.9 µM. NIH/3T3 viability, CellTiter-Glo ATP luminescence, 90 h;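 active = mean loss of cell viability signal at or above a set limit, and enough replicates individually reaching it; inconclusive = meets only the mean limit or only the replicate share; inactive = meets neither condition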;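 also: 0% = median of neutral control wells and 100% = median of positive control wells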
* hit, by the source's call; u = inconclusive; x = not tested or not shown. A selection: hits, their analogues and other compounds. The true share with any hit is near 5.9%.

SMILES	IDH1 R132H inh	Pf Dd2 inh	GASC1 inh	T cruzi growth-1	T cruzi growth-2	T cruzi growth-3	3T3 cytotox	3T3 cytotox 2
COC(=O)c1cc(OC)c(OC)cc1NC(=O)COc1ccc(Br)cc1Cl	0.1	x	x	x	x	x	x	x
COc1ccc(Cl)cc1NC(=O)CSc1nnnn1-c1ccc(C(=O)O)cc1	-0.2	x	x	x	x	x	x	x
O=C(C1CC1)N1CCCCN2[C@@H](CO)[C@@H](c3ccc(C#CC4CCCC4)cc3)[C@@H]2C1	x	-14.6	0.1	44.6	x	x	x	x
Cc1cccc(NC(=O)C2CN(S(=O)(=O)c3ccccc3)CCN2S(=O)(=O)c2ccccc2)c1 (stereo unspecified)	0.0	x	x	x	x	x	x	x
Cc1cc(OCC(=O)Nc2ccccc2-c2nc3ccccc3s2)ccc1Cl	-0.1	x	x	x	x	x	x	x
C/C=C/c1ccc2c(c1)O[C@@H](CN(C)Cc1cncnc1)[C@H](C)CN([C@H](C)CO)S2(=O)=O	-0.3	-12.3	1.1	x	x	x	x	x
O=C(CC1CC1)N1CC[C@@H]2[C@@H](CO)Nc3ccc(-c4ccc(F)cc4)cc3[C@@H]21	x	7.4	-0.6	u	103.9*	63.5	18.4	12.0
COc1ccc(NC(=O)N2[C@@H]3CNC[C@H]2C3c2ccc(-c3ccc(OC)cc3)cc2)cc1 (stereo partly specified)	x	-33.2	0.9	x	x	x	x	x
CCn1c(SCC(=O)Nc2ccc(C(=O)O)cc2)nnc1-c1ccc(Cl)cc1	0.0	x	x	x	x	x	x	x
C[C@H](CO)N1C[C@H](C)[C@H](CN(C)Cc2ccc(C(=O)Nc3ccccc3N)cc2)Oc2c(NS(=O)(=O)c3cccs3)cccc2C1=O	x	-63.1	1.0	107.4*	98.8*	84.3	2.6	25.7*
C[C@H](CO)N1C[C@H](C)[C@@H](CN(C)C(=O)Nc2ccc(C(F)(F)F)cc2)Oc2c(NC(=O)c3ccc(-c4nccs4)cc3)cccc2C1=O	x	11.7	15.7	71.5	x	x	x	x
OC[C@H]1[C@@H](c2ccc(C#Cc3cccnc3)cc2)[C@H]2CN(Cc3ccccc3F)CCCCN21	x	-57.6	1.8	u	106.2*	92.1	15.0	74.0*
CC(C)CC#Cc1ccc2c(c1)O[C@H](CN(C)C(=O)NC1CCCC1)[C@@H](C)CN([C@@H](C)CO)S2(=O)=O	-0.4	3.2	-1.5	125.2*	102.6*	81.1	5.8	102.6*
COc1ccccc1C#Cc1ccc([C@@H]2[C@@H](CO)N3CCCCN(C(=O)C4CCCC4)C[C@@H]23)cc1	x	13.1	x	116.5*	102.3*	98.3*	-19.2	104.6*
C[C@@H]1CN([C@H](C)CO)S(=O)(=O)c2ccc(-c3ccncc3)cc2O[C@H]1CN(C)C(=O)c1ccc2c(c1)OCO2	0.1	-61.6	1.8	105.3*	101.4*	90.7	29.4	43.8*
COC(=O)c1cc(OC)c(OC)cc1NC(=O)COc1cc(Cl)c(Cl)cc1Cl	-0.2	x	x	x	x	x	x	x
C[C@H](CO)N1C[C@H](C)[C@@H](CN(C)Cc2ccc(-c3ccccc3)cc2)Oc2cc(C#CC(C)(C)O)ccc2S1(=O)=O	-0.8	-72.7	-0.4	117.1*	95.1*	115.5*	113.9*	104.4*
COc1cccc(-c2cc(C#N)c(NC(=O)c3cccc([N+](=O)[O-])c3)o2)c1	0.2	x	x	x	x	x	x	x
CC(C)Nc1nc(Oc2ccc(=O)[nH]n2)nc(N(C)C)n1	0.0	x	x	x	x	x	x	x
CCn1c(=O)c(C(=O)NCCO)c(O)c2ccccc21	0.3	x	x	x	x	x	x	x
COc1ccccc1S(=O)(=O)N(C)C[C@H]1Oc2cc(Br)ccc2S(=O)(=O)N([C@@H](C)CO)C[C@H]1C	x	4.5	0.5	x	x	x	x	x
CO[C@H](CN(C)S(=O)(=O)c1ccc(Cl)cc1)[C@H](C)CN(Cc1ccccc1Cl)[C@@H](C)CO	-0.5	-25.2	1.0	77.4	x	x	x	x
C[C@@H]1CCCCO[C@@H](CN(C)C(=O)C2CCCCC2)[C@H](C)CN([C@H](C)CO)C(=O)c2cc(NS(=O)(=O)c3ccc(Cl)cc3)ccc2O1	-0.8	-14.2	0.2	u	110.3*	87.7	-1.8	99.6*
O=C(O)C[C@@H]1C[C@H]2c3cc(NS(=O)(=O)c4ccccc4)ccc3O[C@H]2[C@@H](CO)O1	-0.2	10.6	-1.0	-19.7	x	x	x	x
C[C@@H]1CN([C@@H](C)CO)S(=O)(=O)c2ccc(C3=CCCC3)cc2O[C@H]1CN(C)CC1CCCC1	0.4	-64.0	-0.1	106.6*	96.7*	82.5	40.6*	105.1*
SMILES	IDH1 R132H inh	Pf Dd2 inh	GASC1 inh	T cruzi growth-1	T cruzi growth-2	T cruzi growth-3	3T3 cytotox	3T3 cytotox 2
CCCC#Cc1ccc([C@@H]2[C@H]3CN(S(=O)(=O)Cc4ccccc4)CCCCN3[C@H]2CO)cc1	x	-14.5	-1.6	80.6	x	x	x	x
O=S(=O)(c1cccs1)N1CCCCN2[C@@H](CO)[C@@H](c3ccc(Br)cc3)[C@@H]2C1	x	-56.5	0.1	88.1	x	x	x	x
C[C@H](CO)N1C[C@H](C)[C@H](CN(C)C(=O)Nc2ccc3c(c2)OCO3)Oc2cc(C#Cc3cccnc3)ccc2S1(=O)=O	-9.7	u	-1.8	101.3*	48.0	-11.9	-2.9	8.2
COc1ccc(NC(=O)Nc2ccc3c(c2)C(=O)N([C@@H](C)CO)C[C@@H](C)[C@@H](CN(C)S(=O)(=O)c2ccc(OC)cc2)OCCCC[C@H](C)O3)cc1	-0.1	9.9	-0.2	-48.2	x	x	x	x
CC(C)CC#Cc1ccc2c(c1)O[C@@H](CN(C)C(=O)c1ccccc1)[C@@H](C)CN([C@@H](C)CO)S2(=O)=O	-0.2	-69.5	-6.0	120.3*	101.8*	88.0	26.6	103.2*
C[C@H](CO)N1C[C@H](C)[C@@H](CN(C)S(=O)(=O)c2ccc(Cl)cc2)Oc2c(NC(=O)Nc3ccc(C(F)(F)F)cc3)cccc2C1=O	0.9	-69.7	x	u	90.1	111.3*	46.1*	104.9*
O=c1sc(N2CCN(C3CCCCC3)CC2)nc2ccsc12	1.5	x	x	x	x	x	x	x
O=C(CC1(O)C(=O)N(Cc2ccccc2)c2ccc(Cl)cc21)c1ccncc1 (stereo unspecified)	0.2	x	x	x	x	x	x	x
COc1ccc([N+](=O)[O-])cc1CSc1nnc(-c2ccccc2)n1-c1ccccc1	0.1	x	x	x	x	x	x	x
CO[C@@H](CN(C)C(=O)Nc1ccc(Cl)cc1)[C@@H](C)CN(Cc1ccccc1Cl)[C@H](C)CO	-0.2	-46.0	-0.9	111.5*	106.2*	64.0	28.2	31.2*
C/C=C/c1ccc([C@@H]2[C@@H](CO)N[C@@H]2CN(CC)C(=O)c2ccccn2)cc1	x	-18.5	-2.1	100.2*	27.5	3.5	-11.9	11.2
COC(=O)c1cc(Br)ccc1NC(=O)COc1ccc(C(C)(C)C)cc1	0.0	x	x	x	x	x	x	x

Screening results as filed in PubChem BioAssay.
